Tb MetRS inh: Trypanosoma brucei MetRS inhibition; 360,000 tested, 0.4% active; AID 624268; inhibition, % at 11.9 µM; purified T. brucei MetRS, ATP depletion, Kinase-Glo luminescence;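 active means inhibition above a per-plate cutoff of the control wells' mean inhibition plus 3 SD, cut at about 5.5% in these data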
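Assay system: T. brucei methionyl-tRNA synthetase, purified | Medium: HEPES buffer with MgCl2, KCl, DTT, spermine, BSA, pyrophosphatase | Compound: 11.9 µM single point | Incubation: 15 min enzyme-compound preincubation, 2 h reaction, 10 min detection, 25 °C | Measured by: Kinase-Glo luciferase luminescence reporting remaining unconsumed ATP | Measure: % inhibition normalized to control-well medians | Replication: Singlicate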
PKA-R1A act: PKA-R1A complex activation | PKA-R1A dissociation, Cy5-IP20 fluorescence polarization; scaled: DMSO 0%, 113 µM cGMP 100% | 340,000 tested, 0.083% active | activation, % at 11.4 µM;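 active means percent activation above the mean of all tested compounds plus 3 SD, cut at about 19% in these data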;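 further: higher means more PKAc released from R1A so a rise in polarization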
Cardio protect: protects H9c2 cardiomyocytes from peroxide injury | 360,000 tested, 0.63% active | protection from H2O2 cell death, % at 20 µM | H2O2 injury protection, ATPLite, 2 h;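 active means compounds giving at least 50% protection of heart cells from peroxide-induced death in the single-dose screen, raw or plate-pattern-corrected value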
PKA-R2B act: activates the human PKA-R2B holoenzyme complex; P22694+P31323; PKA-R2B holoenzyme dissociation, Cy5-IP20 fluorescence polarization; R2B truncated from residue 108, S112A mutant; 0% DMSO only, 100% 113 µM cGMP; activation, % at 11.4 µM; 340,000 tested, 0.079% active; AID 504700;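 active means activation above a cutoff set at the mean over all compounds plus 3 SD, cut at about 18% in these data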;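 further: higher means more holoenzyme dissociation and a rise in polarization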
Target sequence (P31323 whole entry, looked up, other chains not shown, the tested form may be a part): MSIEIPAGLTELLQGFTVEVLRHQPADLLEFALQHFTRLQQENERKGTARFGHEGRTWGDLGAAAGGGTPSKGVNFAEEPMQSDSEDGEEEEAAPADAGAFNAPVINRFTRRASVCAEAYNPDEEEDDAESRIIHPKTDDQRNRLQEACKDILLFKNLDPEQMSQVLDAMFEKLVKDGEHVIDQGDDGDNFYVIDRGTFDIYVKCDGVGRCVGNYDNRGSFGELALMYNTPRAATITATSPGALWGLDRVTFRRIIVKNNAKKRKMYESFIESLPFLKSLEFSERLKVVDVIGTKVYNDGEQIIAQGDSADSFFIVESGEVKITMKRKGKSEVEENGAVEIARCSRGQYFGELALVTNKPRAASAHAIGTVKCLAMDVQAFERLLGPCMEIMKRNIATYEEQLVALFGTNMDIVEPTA
Rin1-Abl PPI inh: blocks binding of human Rin1 to Abl | AID 588664 | 360,000 tested, 0.4% active | TR-FRET Rin1/Abl binding, biochemical | inhibition, % at 7.35 µM | P00519+Q13671; in the data active means inhibition above about 5%, passing the limit was not always enough
Large screens that a line does not name were inactive. Sampled rows, rich in hits. Any-hit rate of the full collection: about 1.5%.

COc1cc(-c2ccc3oc(-c4ccsc4)cc(=O)c3c2)cc(OC)c1OC	Cardio protect 56
COc1ccc(N=Cc2ccccc2O)cc1	none
Cc1c(OCC(=O)NCCN2CCOCC2)ccc2c3c(c(=O)oc12)CCC3	none
Cc1cc(C)n(CCC(=O)N2CCc3ccccc32)n1	none
CCCn1c(NC(=O)c2ccc(Cl)c(S(=O)(=O)N3CCCC3)c2)nc2ccccc21	Cardio protect 61
CCOC(=O)N1CCC(NC(=O)c2cc3c(-c4ccc(OC)c(OC)c4)nn(C)c3s2)CC1	Cardio protect 63
C=C(C)Cn1c(SCC(=O)N/N=C/c2c(O)ccc3ccccc23)nc2ccccc2c1=O	Cardio protect 69
COc1ccc(NC(=O)CS(=O)(=O)Cc2nc(-c3ccc(C)cc3)oc2C)cc1	none
CC(=O)N1CCN(C(=O)CCc2nc3ccccc3c(=O)[nH]2)CC1	Cardio protect 61
CC(=O)c1ccc(C(=O)Nc2nnc(-c3ccc(Cl)cc3)o2)cc1	Cardio protect 66.1
Cn1c(=O)c2c(nc(NCCCO)n2C/C=C/c2ccccc2)n(C)c1=O	Cardio protect 62
COc1cccc(-c2nn3c(-c4ccccn4)nnc3s2)c1	Cardio protect 57
COc1cccc(C(=O)N/N=c2\oc3c(OC)cccc3cc2C(=O)NCc2ccccc2)c1	Cardio protect 76
CN1CCN(C(=O)C2=NOC3(C2)C(=O)Nc2ccccc23)CC1 (stereo unspecified)	none (no result: PKA-R1A act, Cardio protect, PKA-R2B act, Rin1-Abl PPI inh)
COc1cc(/C=C2\SC(=S)N(CCC(=O)Nc3cccc(O)c3)C2=O)cc(OC)c1OC	Cardio protect 67
COCCn1cnc2c(c1=O)c1nc3ccccc3nc1n2/N=C/c1ccc(OC)c(OC)c1	Cardio protect 51
O=C(COC(=O)Cc1n[nH]c(=O)c2ccccc12)Nc1ccc(Cl)cn1	Cardio protect 88
OCCC1CN(Cc2cccn2-c2cccnc2)CCN1C1CCCC1 (stereo unspecified)	none
C[C@@H]1CN([C@H](C)CO)C(=O)CCCn2cc(nn2)CO[C@H]1CN(C)S(=O)(=O)c1ccc2ccccc2c1	none
C1=C(c2ccccc2)CCN(c2nc3ccccc3n3cnnc23)C1	Cardio protect 67
CCOC(=O)c1cc(C#N)c(SCC(=O)c2cc(C#N)c(SC)nc2C)[nH]c1=O	Cardio protect 76
CC(C)(C)c1csc(Sc2ncccc2[N+](=O)[O-])n1	none
Cc1ccc(C)c(C(=O)Nc2cc(C)nn2-c2nc(C)cc(C)n2)c1	Cardio protect 50
O=c1cc(CN2CCN(c3ccccc3)CC2)c2ccccc2o1	none (no result: PKA-R1A act, PKA-R2B act)
Oc1ccccc1/C=N/Nc1nccnc1Cl	none
Cc1nc2c(N)nn(C)c2nc1C	none
Cc1cc(Nc2cc(Cl)cc(Cl)c2)nc(N)n1	none
CC1Oc2cc3oc4c(O)c(O)ccc4c(=O)c3c(O)c2C1(C)C (stereo unspecified)	none
O=C(CCc1nc2ccccc2c(=O)[nH]1)N1CCN(C/C=C/c2ccccc2)CC1	Cardio protect 59
Cn1cnc2c(cnn2C)c1=N	none
O=C(NCc1cccnc1)C1Cc2c(-c3ccc(Cl)cc3)ccnc2O1 (stereo unspecified)	none (no result: PKA-R1A act, PKA-R2B act)
Fc1ccccc1COc1ccc(Br)cc1CNCC1CCCO1 (stereo unspecified)	none
CCOC(=O)COc1cc(OCC(=O)OCC)c2c3c(c(=O)oc2c1)CCCC3	Cardio protect 63.5
O=c1[nH]c2c(c3c1CCCC3)CCCC2	Cardio protect 74
Cc1cc(O)c(C(C)C)cc1N=Cc1ccc(N(C)C)cc1	none
C=CCOC(=O)COc1ccc2c3c(c(=O)oc2c1)CCCC3	Cardio protect 87.3
COc1cccc(NC(=O)Cn2c(CCC(=O)O)ccc2-c2ccc(Cl)cc2)c1	none
CC(C)(C)c1ccc(-c2nnc3sc(-c4ccccn4)nn23)cc1	none
O=C(COc1ccc(Cl)cc1)NNC(=O)c1ccccn1	none
COc1cccc(C(=O)Nc2nnc(-c3ccc(Cl)cc3)o2)c1	Cardio protect 67.2
CCc1nc(N2CCN(C(=O)c3ccco3)CC2)c2oc3ccccc3c2n1	Cardio protect 51
C=C[C@@]1(C)CC(=O)[C@]2(O)[C@@]3(C)[C@@H](O)CCC(C)(C)[C@@H]3[C@H](O)[C@H](OC(C)=O)[C@@]2(C)O1	Cardio protect 71
Fc1ccc(CSc2nnc(-c3ccccn3)o2)cc1	none
O=C(CCCCC(=O)NN=Cc1ccccc1O)NN=Cc1ccccc1O	Cardio protect 60
CCCN1C(=O)c2cc(C(=O)Nc3cccc(C(C)=O)c3)ccc2C1Nc1cccc(C(C)=O)c1 (stereo unspecified)	Cardio protect 52
CCOc1ccc(NC(=O)c2ccc(Cl)c(NC(=O)c3ccco3)c2)cc1	none
CCOC(=O)C1=NN(C(=O)c2ccco2)C2(CC2)C1	Cardio protect 72
N#Cc1ccsc1NC(=O)CN1CCN(c2ccccc2)CC1	none
Cc1ccc2ncnc(NCCCN3CCOCC3)c2c1	none
CCOc1ccc(C(=O)CC(C(=O)O)N2CCCCC2)cc1 (stereo unspecified)	PKA-R2B act 19
Cc1noc(C)c1NC(=O)N(C)C[C@@H]1Oc2ccc(NC(=O)C3CCCCC3)cc2C(=O)N([C@@H](C)CO)C[C@H]1C	none
CC(C)(C)OC(=O)N1CCC(NC(=O)c2nc[nH]c2C(=O)NCC(=O)OCc2ccccc2)CC1	Cardio protect 72
COc1cccc(-c2nnc3sc(-c4ccccn4)nn23)c1	Cardio protect 88
CCN(C(=O)CSc1nc2cc(S(=O)(=O)N(CC)CC)ccc2o1)C1CCS(=O)(=O)C1 (stereo unspecified)	none
O=C(N/N=C/c1ccc(O)cc1O)c1ccc(CN2C(=O)c3cccc4cccc2c34)cc1	Cardio protect 52
C/C(=N\Nc1ccc2nncn2n1)c1cccs1	none
COc1ccc(-c2cc(C(=O)Nc3ccc(O)cc3)c3ccccc3n2)cc1OC	none
Cc1cc2ccccn2c1C(=O)c1cccc([N+](=O)[O-])c1	none
Cc1ccc(C(=O)Nc2nc(-c3ccccn3)cs2)s1	Cardio protect 59
O=C(CCc1nc2ccccc2c(=O)[nH]1)N1CCN(c2ccc(F)cc2)CC1	Cardio protect 72
COc1ccc(-c2cc(NC(C)=O)c3ncc(-c4cccc(C(C)=O)c4)n3c2)cc1OC	Cardio protect 111 (no result: PKA-R1A act, PKA-R2B act)
O=C(CSc1nc2nn(-c3ccccc3)c(=O)c-2c2n1CCCCC2)c1ccc(O)c(O)c1	Cardio protect 100, Rin1-Abl PPI inh 16
C=CC[C@H](CC(=O)NCCO)C(=O)NC[C@@H](OC(=O)[C@H](CC=C)CC(=O)OC(C)(C)C)c1ccccc1	none
